Reference: ChEMBL document CHEMBL3621084, “Discovery of 2-Pyridinone Aminals: A Prodrug Strategy to Advance a Second Generation of HIV-1 Integrase Strand Transfer Inhibitors” (J Med Chem, 2015)
Values after ≈ are worked out from the molar mass of the structure shown.

Tests used:
[1] = system: Human immunodeficiency virus 1; experiment: Antiviral activity against HIV1 infected in human MT4 cells expressing GFP incubated for 48 to 72 hrs in presence of 50% normal human serum by multiple round viral replication kinetics assay; assay type: functional
[2] = Oral bioavailability in rat; assay type: ADME, organism-based; settings: in vivo
[3] = Plasma clearance in dog; assay type: ADME, organism-based, Canis lupus familiaris
[4] = system: Human immunodeficiency virus 1; experiment: Resistance index, ratio of IC50 for antiviral activity against HIV1 expressing integrase Y143R mutant to IC50 for antiviral activity against HIV1 expressing wild type integrase; assay type: functional
Method in brief: (§1)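 Fold shift computed as the inflection point (IP) against mutant HIV-1 divided by the IP against wild-type virus. Both IPs come from a kinetic HIV replication (viral kinetics) potency assay run in 50% normal human serum (NHS).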

[5] = Oral bioavailability in dog; assay type: ADME, organism-based, Canis lupus familiaris; settings: in vivo
[6] = system: Human immunodeficiency virus 1; experiment: Resistance index, ratio of IC50 for antiviral activity against HIV1 expressing integrase Q148R mutant to IC50 for antiviral activity against HIV1 expressing wild type integrase; assay type: functional; method in brief: as §1
[7] = Intrinsic clearance in human hepatocytes at 1 uM by LC-MS/MS method; assay type: ADME, cell-based, Hepatocyte; settings: read-out: CLH
[8] = system: Human immunodeficiency virus 1; experiment: Resistance index, ratio of IC50 for antiviral activity against HIV1 expressing integrase E92Q mutant to IC50 for antiviral activity against HIV1 expressing wild type integrase; assay type: functional; method in brief: as §1
[9] = Plasma clearance in rat; assay type: ADME, organism-based
[10] = system: Human immunodeficiency virus 1; experiment: Antiviral activity against HIV1 infected in human MT4 cells expressing GFP incubated for 48 to 72 hrs in absence of 50% normal human serum by multiple round viral replication kinetics assay; assay type: functional
[11] = Half life in beagle dog at 0.5 mg/kg, iv by LC-MS/MS method; settings: in vivo
Canis familiaris [12] = experiment: (§2) Oral bioavailability in beagle dog at 2 mg/kg by LC-MS/MS method; assay type: ADME, organism-based, Canis lupus familiaris; settings: in vivo
[13] = Volume of distribution at steady state in beagle dog at 0.5 mg/kg, iv by LC-MS/MS method; assay type: ADME, organism-based, Canis lupus familiaris; settings: in vivo, read-out: Vdss
[14] = Half life in Wistar-Hanover rat at 0.2 mg/kg, iv by LC-MS/MS method; settings: in vivo
[15] = Oral bioavailability in Wistar-Hanover rat at 2 mg/kg by LC-MS/MS method; assay type: ADME, organism-based; settings: in vivo
[16] = AUC (0 to infinity) in Wistar-Hanover rat at 2 mg/kg, po by LC-MS/MS method; assay type: ADME, organism-based; design: dose 2 mg/kg, route oral, time infinity; settings: in vivo
Canis familiaris [17] = experiment: (§3) AUC (0 to infinity) in beagle dog at 2 mg/kg, po by LC-MS/MS method; assay type: ADME, organism-based, Canis lupus familiaris; design: dose 2 mg/kg, route oral, time infinity; settings: in vivo
[18] = Plasma clearance in Wistar-Hanover rat at 0.2 mg/kg, iv by LC-MS/MS method; assay type: ADME, organism-based
[19] = Volume of distribution at steady state in Wistar-Hanover rat at 0.2 mg/kg, iv by LC-MS/MS method; assay type: ADME, organism-based; settings: in vivo, read-out: Vdss
Cytochrome P450 3A4 = Cytochrome P450 3A4 (Homo sapiens, UniProt P08684); experiment: Time dependent inhibition of CYP3A4 (unknown origin); assay type: ADME
Sequence of Cytochrome P450 3A4 (P08684 whole entry): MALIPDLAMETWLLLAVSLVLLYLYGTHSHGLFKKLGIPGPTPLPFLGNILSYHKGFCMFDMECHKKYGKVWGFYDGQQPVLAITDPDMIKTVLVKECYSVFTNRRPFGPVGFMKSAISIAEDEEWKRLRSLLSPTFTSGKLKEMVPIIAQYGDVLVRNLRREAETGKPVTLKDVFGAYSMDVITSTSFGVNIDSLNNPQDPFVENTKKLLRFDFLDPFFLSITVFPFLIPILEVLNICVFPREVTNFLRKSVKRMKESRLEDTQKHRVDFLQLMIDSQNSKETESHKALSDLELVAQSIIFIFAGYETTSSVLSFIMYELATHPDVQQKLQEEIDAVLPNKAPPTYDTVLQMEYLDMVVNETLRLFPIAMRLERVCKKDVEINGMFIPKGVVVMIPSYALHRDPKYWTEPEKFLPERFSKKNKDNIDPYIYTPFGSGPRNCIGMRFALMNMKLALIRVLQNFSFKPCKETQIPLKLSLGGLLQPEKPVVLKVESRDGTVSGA

[20] = Permeability in LLC-PK1 cells at 1 uM incubated for 3 hrs by LC-MS/MS method; assay type: ADME, cell-based, Sus scrofa; settings: pig, read-out: permeability
[21] = as §2; assay type: ADME, organism-based, Canis lupus familiaris; settings: beagle, in vivo
[22] = Solubility in SGF at pH 1.8 at room temperature incubated for 4 hrs; assay type: physicochemical
Canis familiaris [23] = experiment: AUC (0 to infinity) in beagle dog assessed as (1R,2R,5S)-8'-(3-chloro-4-fluorobenzyl)-6'-hydroxy-2'-((S)-2-hydroxypropyl)-9',10'-dihydro-1'H-spiro[bicyclo[3.1.0]hexane-2,3'-imidazo[5,1-a][2,6]naphthyridine]-1',5',7'(2'H,8'H)-trione level at 2 mg/kg, po by LC-MS/MS method; assay type: ADME, organism-based, Canis lupus familiaris; design: dose 2 mg/kg, time infinity, route oral; settings: in vivo
Method in brief: (§4)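 Oral rising-dose studies were run in beagle dogs with prodrugs, at doses normalized to account for the promoiety so that they give the actual parent dose administered. The read-out was plasma exposure (AUC) of the parent compound.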

[24] = Plasma clearance in beagle dog at 0.5 mg/kg, iv by LC-MS/MS method; assay type: ADME, organism-based, Canis lupus familiaris
[25] = Protein binding in human plasma at 2.5 uM incubated for 4 hrs by LC-MS/MS detection based equilibrium dialysis method; assay type: ADME, cell-free; settings: read-out: PPB (converted)
[26] = Protein binding in beagle dog plasma at 2.5 uM incubated for 4 hrs by LC-MS/MS detection based equilibrium dialysis method; assay type: ADME, cell-free, Canis lupus familiaris; settings: read-out: PPB (converted)
[27] = Permeability in MDCK2 cells at 1 uM incubated for 3 hrs by LC-MS/MS method; assay type: ADME, cell-based, Canis lupus familiaris, MDCK-II; settings: dog, MDCK; read-out: permeability
[28] = as §3; assay type: ADME, organism-based, Canis lupus familiaris; design: dose 2 mg/kg, route oral, time infinity; settings: beagle, in vivo
[29] = Solubility in FaSSiF at pH 6.5 at room temperature incubated for 4 hrs; assay type: physicochemical
[30] = Oral bioavailability in beagle dog at 1 mg/kg by LC-MS/MS method; assay type: ADME, organism-based, Canis lupus familiaris; settings: in vivo
Canis familiaris [31] = experiment: AUC (0 to infinity) in beagle dog assessed as c(1R,2S,5R)-8'-(3-chloro-4-fluorobenzyl)-6'-hydroxy-1-(hydroxymethyl)-2'-methyl-9',10'-dihydro-1'H-spiro[bicyclo[3.1.0]hexane-2,3'-imidazo[5,1-a][2,6]naphthyridine]-1',5',7'(2'H,8'H)-trione evel at 2 mg/kg, po by LC-MS/MS method; assay type: ADME, organism-based, Canis lupus familiaris; design: dose 2 mg/kg, route oral, time infinity; settings: in vivo; method in brief: as §4
[32] = AUC (0 to infinity) in beagle dog at 1 mg/kg, po by LC-MS/MS method; assay type: ADME, organism-based, Canis lupus familiaris; design: dose 1 mg/kg, route oral, time infinity; settings: in vivo
[33] = Half life in beagle dog at 0.5 mg/kg, iv by LC-MS/MS method; settings: in vivo; remark: listed apart in the source

SMILES	IP [1] [nM]	Ratio IC50 [4]	Ratio IC50 [6]	Ratio IC50 [8]	IP [10] [nM]	half-life [11] [h]	Vd [13] [L/kg]	TDI (Cytochrome P450 3A4)	Papp at 3 h, 1 µM [20] [×10⁻⁶ cm/s]	solubility at 4 h [22] [µg/mL]	clearance [24] [mL/min/kg]	fraction unbound at 4 h, 2.5 µM [25]	fraction unbound at 4 h, 2.5 µM [26]	Papp at 3 h, 1 µM [27] [×10⁻⁶ cm/s]	solubility at 4 h [29] [µg/mL]	other results
CC(C)n1c(C(=O)N(C)C)c2c(c(O)c1=O)C(=O)N(Cc1ccc(F)c(Cl)c1)CC2	53	2	1	1	6	–	–	–	–	–	–	–	–	–	–	bioavailability [2]: 29%; clearance [3]: 2.2 mL/min/kg; bioavailability [5]: 44%; CLint scaled at 1 µM [7]: < 20 mL/min/kg; clearance [9]: 2.3 mL/min/kg
Cc1nnc(C(=O)NC(C)(C)c2nc(C(=O)NCc3ccc(F)cc3)c(O)c(=O)n2C)o1	53	–	–	–	9	–	–	–	–	–	–	–	–	–	–	–
O=C1N[C@]2(CC[C@H]3C[C@H]32)n2c1c1c(c(O)c2=O)C(=O)N(Cc2ccc(F)c(Cl)c2)CC1	600	1	5	3	2.5	16	0.19	–	–	–	–	–	–	–	–	F (Canis familiaris [12]): 27%; half-life [14]: 14 h; bioavailability [15]: 29%; AUC(0-inf) [16]: 189 µM·h; AUC (Canis familiaris [17]): 47 µM·h; clearance [18]: 0.12 mL/min/kg; Vd [19]: 0.12 L/kg
C[C@H](O)CN1C(=O)c2c3c(c(O)c(=O)n2[C@@]12CC[C@H]1C[C@H]12)C(=O)N(Cc1ccc(F)c(Cl)c1)CC3	67	1	1.5	1.5	2	5.9	0.6	Not Active	14.8	30 (≈ 59.8 µM)	3	0.025	0.012	22.9	58 (≈ 116 µM)	bioavailability [21]: 42%; AUC (Canis familiaris [23]): 11 µM·h; AUC(0-inf) [28]: 10.5 µM·h
CN1C(=O)c2c3c(c(O)c(=O)n2[C@]12CC[C@@H]1C[C@@]12CO)C(=O)N(Cc1ccc(F)c(Cl)c1)CC3	32	1	1	1	3	–	0.4	Not Active	6.7	17 (≈ 34.8 µM)	1.9	0.02	0.014	8.4	30 (≈ 61.5 µM)	bioavailability [30]: 26%; AUC (Canis familiaris [31]): 8 µM·h; AUC(0-inf) [32]: 4.9 µM·h; half-life [33]: 5 h
